Consider 6 molecules from ChEMBL document CHEMBL4368899, “Novel carbohydrate modified berberine derivatives: synthesis and in vitro anti-diabetic investigation” (Medchemcomm, 2019).

Usually IC50 stands for the concentration at which inhibition is half-maximal. A lower IC50 goes with greater potency. As usually defined, the solubility is how much of the substance goes into solution per volume. A high value points to much dissolved substance.

In data set [1] the test system is HepG2. Put plainly: Cytotoxicity against human HepG2 cells after 12 hrs by CCK-8 assay. The data set is classed as cell-based. To be noted: for IC50: Homo sapiens, HepG2, 12 h; for Activity: human, hepg2, 12 h. In short, it runs like this:
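Cells were cultured in DMEM/10% heat-inactivated FBS with penicillin/streptomycin at 37 °C, 5% CO2, and harvested with trypsin at 80–90% confluence. They were plated at 1×10^5 cells per mL, and medium was refreshed after 12 h. Cells were treated 12 h with 0.2–625 µg mL⁻¹ compound dissolved in 0.5% DMSO–water. CCK-8 was added for 4 h, then A570 read, correcting for compound colour. IC50 is relative to untreated cells as 100%. n = 3.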
Background: Tetrazolium assays rely on reduction of a dye to a coloured formazan, in cell work by metabolically active cells.

Data set [2] relates to HepG2. Put plainly: Antidiabetic activity in human HepG2 cells assessed as increase in glucose consumption at 5 ug/mL after 48 hrs by glucose oxidase method relative to berberine. The data set is classed as functional. In short, it runs like this:
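HepG2 cells were grown in DMEM with 10% heat-inactivated FBS and penicillin/streptomycin. They were seeded at 2×10^5 cells per well and cultured 12 h at 37 °C in 5% CO2. Cells were then exposed to 5.0 µg mL⁻¹ compound for two days. A DMSO solvent control and a blank were run. Glucose was measured by glucose oxidase. Consumption = blank-well glucose minus glucose remaining in treated wells. Means ± SD, n = 8, expressed as % increase over berberine.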

Data set [3] can be described thus: Aqueous solubility of compound. The data set is classed as physicochemical. To be noted: water.
The nature of data set [4]: Stability of compound in acetonitrile/water at 1:1 ratio at pH 1.5 assessed as compound degradation after 5 hrs by HPLC analysis. To be noted: acetonitrile/water 1:1, pH 1.5; read-out: Drug degradation. Format: physicochemical. In short, it runs like this:
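Remaining compound after 5 h was quantified by HPLC on a C8 column (250 × 4.6 mm, 5 µm). Elution used 50% acetonitrile in 0.05 mol L⁻¹ aqueous KH2PO4 at 1 mL min⁻¹, with detection at 320 nm.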

Each structure is given as a SMILES string.

In the case of `COc1ccc2cc3[n+](cc2c1OCc1cn([C@@H]2O[C@H](CO)[C@H](O)[C@H](O)[C@H]2O)nn1)CCc1cc2c(cc1-3)OCO2.[Cl-]`, in data set [1], half-maximal inhibition (IC50) was put at 59.3 µg/mL and the Activity result is listed as “Dose-dependent effect”. Further, the Activity in data set [2] was determined as 0.21%.
The like results for `COc1ccc2cc3[n+](cc2c1OCc1cn([C@@H]2O[C@H](CO)[C@@H](O)[C@H](O)[C@H]2O)nn1)CCc1cc2c(cc1-3)OCO2.[Cl-]` were, in that order, 62.9 µg/mL, “Dose-dependent effect” and 2.23%.
With `COc1ccc2cc3[n+](cc2c1OC)CCc1cc2c(cc1-3)OCO2.[Cl-]` [BERBERINE CHLORIDE], the solubility in data set [3] is 1750 µg/mL. Also, the degraded at 5 h in data set [4] worked out at 1.8%. Besides, the 50% inhibitory concentration (IC50) in data set [1] turned out to be 53.9 µg/mL.
In the case of `COc1ccc2cc3[n+](cc2c1OCc1cn([C@@H]2O[C@H](CO)[C@@H](O)[C@H]2O)nn1)CCc1cc2c(cc1-3)OCO2.[Cl-]`, the IC50 in data set [1] is 44 µg/mL. The Activity result in data set [1] is given as “Dose-dependent effect”; in data set [2], 14.83%.
The like results for `COc1ccc2cc3[n+](cc2c1OCc1cn([C@@H]2O[C@@H](C)[C@H](O)[C@@H](O)[C@H]2O)nn1)CCc1cc2c(cc1-3)OCO2.[Cl-]` were, in that order, 49.3 µg/mL, “Dose-dependent effect” and -3.6%.
On to `COc1ccc2cc3[n+](cc2c1OCc1cn([C@H]2O[C@H](CO)[C@@H](O)[C@H](O)[C@@H]2O)nn1)CCc1cc2c(cc1-3)OCO2.[Cl-]`, for which, in data set [3], the concentration in solution (solubility) came to 9000 µg/mL. Besides, the degraded at 5 h in data set [4] came to 0.3%. Moreover, in data set [1], the IC50 was 72.2 µg/mL and the Activity entry is listed as “Dose-dependent effect”. The Activity in data set [2] is 10.81%.
